Measured values published in ChEMBL document CHEMBL1123807, “Aldosterone antagonists. 2. New 7 alpha-(acetylthio)-15,16-methylene spirolactones” (1987).

How the values were obtained:
[1] = target: T1, Progesterone receptor (Oryctolagus cuniculus) (UniProt P06186); assay: Relative binding to progesterone receptor compared to progesterone
T1 sequence (whole entry): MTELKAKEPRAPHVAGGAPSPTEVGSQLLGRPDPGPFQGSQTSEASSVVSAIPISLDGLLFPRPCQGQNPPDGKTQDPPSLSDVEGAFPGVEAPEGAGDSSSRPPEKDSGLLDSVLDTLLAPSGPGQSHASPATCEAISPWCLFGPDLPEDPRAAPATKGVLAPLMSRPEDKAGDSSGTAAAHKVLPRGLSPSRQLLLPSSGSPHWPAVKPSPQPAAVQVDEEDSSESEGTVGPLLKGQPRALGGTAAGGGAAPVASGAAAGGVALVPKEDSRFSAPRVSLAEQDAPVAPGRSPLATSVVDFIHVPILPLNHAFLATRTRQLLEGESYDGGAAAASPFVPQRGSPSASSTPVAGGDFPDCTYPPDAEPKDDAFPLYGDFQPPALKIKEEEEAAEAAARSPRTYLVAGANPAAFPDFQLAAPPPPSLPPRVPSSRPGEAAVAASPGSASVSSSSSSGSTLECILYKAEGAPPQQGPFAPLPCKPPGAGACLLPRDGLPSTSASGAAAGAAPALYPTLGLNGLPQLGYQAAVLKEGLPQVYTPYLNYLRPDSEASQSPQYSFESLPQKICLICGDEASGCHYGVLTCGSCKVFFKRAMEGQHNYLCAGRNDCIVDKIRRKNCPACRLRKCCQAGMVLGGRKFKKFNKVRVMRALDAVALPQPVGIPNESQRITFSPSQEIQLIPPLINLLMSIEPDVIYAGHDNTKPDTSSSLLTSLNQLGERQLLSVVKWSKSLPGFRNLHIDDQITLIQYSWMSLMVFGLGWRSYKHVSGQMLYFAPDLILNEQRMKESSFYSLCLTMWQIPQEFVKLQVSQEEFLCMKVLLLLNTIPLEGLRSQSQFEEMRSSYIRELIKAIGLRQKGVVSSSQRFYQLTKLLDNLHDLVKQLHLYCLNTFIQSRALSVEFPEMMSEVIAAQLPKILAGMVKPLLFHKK
Procedure, shortened: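 Competitive binding to progesterone receptor from rabbit uterus using tritiated progesterone as ligand. Competition factor is the multiple of the concentration needed to give displacement equivalent to the standard; a high factor means weak binding.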

[2] = target: T1, Progesterone receptor (Oryctolagus cuniculus); assay: Progestational activity by Clauberg test in rabbits as McPhail index after 100 mg subcutaneous dose; assay type: functional
Procedure, shortened: (§1)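 Castrated infantile female New Zealand rabbits (800–1000 g) were primed with estradiol 0.5 μg sc daily for 6 days. They then received compound over 5 days (total 3–100 mg sc or 30–300 mg po).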

[3] = target: T1, Progesterone receptor (Oryctolagus cuniculus); assay: Progestational activity by Clauberg test in rabbits as McPhail index after 10 mg subcutaneous dose; assay type: functional; procedure, shortened: as §1
[4] = target: T1, Progesterone receptor (Oryctolagus cuniculus); assay: Progestational activity by Clauberg test in rabbits as McPhail index after 30 mg subcutaneous dose; assay type: functional; procedure, shortened: as §1
[5] = species on record: Rattus norvegicus; assay: Ovulation inhibitory activity in rats after 40 mg peroral dose
[6] = target: T2, Mineralocorticoid receptor (Rattus norvegicus) (UniProt P22199); assay: Antialdosterone activity in rats administered orally compared to Spironolactone(100)
T2 sequence (whole entry): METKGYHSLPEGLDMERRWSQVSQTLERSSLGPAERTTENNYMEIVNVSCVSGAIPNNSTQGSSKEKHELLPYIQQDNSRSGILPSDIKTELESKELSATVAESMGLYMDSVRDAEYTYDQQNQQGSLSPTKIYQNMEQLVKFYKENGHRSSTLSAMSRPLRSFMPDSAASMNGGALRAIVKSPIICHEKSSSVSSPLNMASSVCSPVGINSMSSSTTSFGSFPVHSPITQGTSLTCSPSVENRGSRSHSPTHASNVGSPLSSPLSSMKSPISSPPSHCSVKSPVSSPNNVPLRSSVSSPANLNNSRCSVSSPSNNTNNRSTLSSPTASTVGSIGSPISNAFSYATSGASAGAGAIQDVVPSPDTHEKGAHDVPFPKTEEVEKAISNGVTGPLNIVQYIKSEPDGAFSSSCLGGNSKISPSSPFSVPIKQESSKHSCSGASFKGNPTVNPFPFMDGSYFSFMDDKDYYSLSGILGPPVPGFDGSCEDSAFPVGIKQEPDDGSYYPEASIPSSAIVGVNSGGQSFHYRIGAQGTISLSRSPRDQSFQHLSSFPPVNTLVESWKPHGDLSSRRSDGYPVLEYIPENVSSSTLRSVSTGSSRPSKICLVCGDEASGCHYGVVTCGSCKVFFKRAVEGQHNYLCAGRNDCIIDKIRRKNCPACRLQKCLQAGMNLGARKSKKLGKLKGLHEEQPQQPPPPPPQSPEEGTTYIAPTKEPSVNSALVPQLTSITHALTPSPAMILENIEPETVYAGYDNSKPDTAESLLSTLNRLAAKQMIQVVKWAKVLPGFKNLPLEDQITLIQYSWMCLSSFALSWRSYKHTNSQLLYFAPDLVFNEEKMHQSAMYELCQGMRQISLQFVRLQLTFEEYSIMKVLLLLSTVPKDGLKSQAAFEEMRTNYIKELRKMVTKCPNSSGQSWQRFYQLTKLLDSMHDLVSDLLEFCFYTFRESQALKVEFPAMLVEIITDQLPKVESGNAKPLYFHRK

[7] = species on record: Rattus norvegicus; assay: Ovulation inhibitory activity in rats after 30 mg peroral dose
[8] = species on record: Rattus norvegicus; assay: Ovulation inhibitory activity in rats after 100 mg peroral dose
[9] = target: T1, Progesterone receptor (Oryctolagus cuniculus); assay: Progestational activity by Clauberg test in rabbits as McPhail index after 100 mg peroral dose; assay type: functional; procedure, shortened: as §1
[10] = target: T1, Progesterone receptor (Oryctolagus cuniculus); assay: Progestational activity by Clauberg test in rabbits as McPhail index after 300 mg peroral dose; assay type: functional; procedure, shortened: as §1
[11] = target: T1, Progesterone receptor (Oryctolagus cuniculus); assay: Progestational activity by Clauberg test in rabbits as McPhail index after 30 mg peroral dose; assay type: functional; procedure, shortened: as §1
[12] = target: T3, Androgen receptor (Rattus norvegicus) (UniProt P15207); assay: Antiandrogenic activity as prostate weight after subcutaneous administration compared to Spironolactone; assay type: functional, organism-based; settings: Prostate gland
T3 sequence (whole entry): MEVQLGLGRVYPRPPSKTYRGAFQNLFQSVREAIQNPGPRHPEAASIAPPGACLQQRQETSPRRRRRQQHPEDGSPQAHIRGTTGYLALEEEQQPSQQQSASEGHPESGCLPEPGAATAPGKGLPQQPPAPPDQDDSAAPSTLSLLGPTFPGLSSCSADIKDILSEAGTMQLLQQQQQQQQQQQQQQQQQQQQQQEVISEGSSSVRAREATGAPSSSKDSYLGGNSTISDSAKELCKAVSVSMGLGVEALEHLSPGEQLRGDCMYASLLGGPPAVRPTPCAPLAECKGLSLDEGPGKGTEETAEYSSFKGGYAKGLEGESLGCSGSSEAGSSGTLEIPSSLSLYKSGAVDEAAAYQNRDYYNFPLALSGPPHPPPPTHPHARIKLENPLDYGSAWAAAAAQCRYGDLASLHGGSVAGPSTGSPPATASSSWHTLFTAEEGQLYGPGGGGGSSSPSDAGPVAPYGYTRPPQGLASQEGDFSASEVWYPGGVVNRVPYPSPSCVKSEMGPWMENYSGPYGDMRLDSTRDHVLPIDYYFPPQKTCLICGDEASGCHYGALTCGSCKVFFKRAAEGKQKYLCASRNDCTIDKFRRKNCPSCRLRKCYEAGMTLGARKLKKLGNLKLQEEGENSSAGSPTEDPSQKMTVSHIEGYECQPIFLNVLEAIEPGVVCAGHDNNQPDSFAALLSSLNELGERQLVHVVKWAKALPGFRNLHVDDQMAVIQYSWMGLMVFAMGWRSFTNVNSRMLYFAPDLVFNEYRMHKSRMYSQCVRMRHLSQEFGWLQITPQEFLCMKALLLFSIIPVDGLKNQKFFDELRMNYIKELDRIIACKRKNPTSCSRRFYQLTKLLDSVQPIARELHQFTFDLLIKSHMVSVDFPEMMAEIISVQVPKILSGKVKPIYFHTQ
Procedure, shortened: (§2)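 Castrated male Wistar SPF rats (~100 g) were dosed once daily for 12 days, sc at 1–16 mg/rat or po at 1–100 mg/rat, each with testosterone propionate 0.1 mg/rat sc; controls got Tp alone. On day 13, fresh seminal vesicle and ventral prostate weights were taken as % of Tp control. Relative potency came from regression/covariance analysis.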

[13] = target: T3, Androgen receptor (Rattus norvegicus); assay: Antiandrogenic activity as seminal vesicle weight after subcutaneous administration compared to Spironolactone; assay type: functional, organism-based; procedure, shortened: as §2
[14] = target: T3, Androgen receptor (Rattus norvegicus); assay: Antiandrogenic activity after peroral administration as relative potency compared to Spironolactone; assay type: functional, organism-based; procedure, shortened: as §2
[15] = target: T1, Progesterone receptor (Oryctolagus cuniculus); assay: Progestational activity by Clauberg test in rabbits as McPhail index after 3 mg subcutaneous dose; assay type: functional; procedure, shortened: as §1

| Structure (SMILES) | Ratio [1] | McPhail index [2] | McPhail index [3] | McPhail index [4] | Relative potency [6] | other results |
| --- | --- | --- | --- | --- | --- | --- |
| CC(=O)S[C@@H]1CC2=CC(=O)[C@@H]3C[C@@H]3C2(C)C2CCC3(C)C(C21)[C@@H]1C[C@@H]1[C@@]31CCC(=O)O1 (stereo partly drawn) | 7.8 | 3.4 | 1 | 1.6 | 228 | Inhibition [5]: 100% |
| CC(=O)S[C@@H]1CC2=CC(=O)C=C[C@]2(C)[C@H]2CC[C@@]3(C)[C@@H]([C@@H]4C[C@@H]4[C@@]34CCC(=O)O4)[C@H]12 (stereo in doubt; 14) | 76 | – | – | – | 115 | – |
| CC(=O)S[C@@H]1CC2=CC(=O)C=C[C@]2(C)[C@H]2CC[C@@]3(C)[C@@H]([C@@H]4C[C@@H]4[C@@]34CCC(=O)O4)[C@H]12 (stereo in doubt) [MESPIRENONE] | – | – | – | – | – | Inhibition [7]: 0%; Inhibition [8]: 20% |
| CC(=O)S[C@@H]1CC2=CC(=O)CCC2(C)C2CCC3(C)C(C21)[C@H]1C[C@H]1[C@@]31CCC(=O)O1 (stereo partly drawn) | 18 | 3.1 | 2.6 | 3.1 | 282 | – |
| CC(=O)S[C@@H]1CC2=CC(=O)CC[C@]2(C)[C@H]2CC[C@@]3(C)[C@@H](CC[C@@]34CCC(=O)O4)[C@H]12 [SPIRONOLACTONE] | – | – | – | – | – | Inhibition [5]: 16%; Inhibition [8]: 20% |
| CC(=O)S[C@@H]1CC2=CC(=O)C=C[C@]2(C)[C@H]2CC[C@@]3(C)[C@@H]([C@@H]4C[C@@H]4[C@@]34CCC(=O)O4)[C@H]12 (stereo in doubt) | 33 | 2.6 | 1.2 | 1.7 | 333 | McPhail index [9]: 1.6; McPhail index [10]: 2.8; McPhail index [11]: 1; Relative potency [12]: 0.4; Relative potency [13]: 0.2; Relative potency [14]: < 0.1 |
| CC(=O)S[C@@H]1CC2=CC(=O)CCC2(C)C2CCC3(C)C(C21)[C@@H]1C[C@@H]1[C@@]31CCC(=O)O1 (stereo partly drawn) | 14 | – | – | – | 186 | McPhail index [15]: 1.6 |
| CC(=O)S[C@@H]1CC2=CC(=O)[C@@H]3C[C@@H]3C2(C)C2CCC3(C)C(C21)[C@H]1C[C@H]1[C@@]31CCC(=O)O1 (stereo partly drawn) | 19 | 3.1 | 2.4 | 3 | 281 | Relative potency [12]: 2.4; Relative potency [13]: 1 |
